# Screening results as filed in PubChem BioAssay.
# An excerpt weighted towards active compounds, which were near 1.8% of everything screened.
# TCR CD3 inh: inhibitors of human TCR-CD3 interaction, primary screen, biochemical, fluorescence, TAMRA-labeled TCR probe | T-cell receptor (TCR) | inhibition, % at 9.4 µM | actives 0.37% (n = 360,000) | AID 651800, 2012; in the data active = inhibition above about 19%;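 also: recombinant mutant TCR 2C K166C tagged with TAMRA read by polarization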
# ABHD4 inh: ABHD4 inhibitors, primary screen, biochemical, fluorescence polarization, mouse; AID 720543, 2013; purified mABHD4, FP-Rh probe fluorescence polarization; inhibition, % at 8.92 µM; actives 0.54% (n = 370,000);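 active = inhibition exceeding the mean over every tested compound plus 3 SD, cut at about 30% in these data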
#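 Assay system: mABHD4 protein; medium: HEPES pH 7.0, NaCl, Pluronic buffer; dosing: 8.92 µM, single dose; schedule: 45 min + 60 min at 25 °C; signal: FP readout, ex 525 nm / em 598 nm; read-out: normalized percent inhibition of probe labeling; repeats: single replicate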
# DDE Tn6 FP inh: inhibitors of Tn6 peptide binding to fibrin DD(E), primary screen, biochemical, fluorescence polarization, human fibrin, Tn6 probe | actives 0.21% (n = 370,000) | Fibrinogen beta chain (Homo sapiens), P02675 | AID 720509, 2013 | Fibrin DD(E) TRITC-Tn6 fluorescence polarization displacement | inhibition, % at 8.3 µM;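 active = inhibition above a per-campaign cutoff: mean of compounds within control limits plus 3 SD, cut at about 15% in these data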
# Target sequence (P02675 whole entry, looked up): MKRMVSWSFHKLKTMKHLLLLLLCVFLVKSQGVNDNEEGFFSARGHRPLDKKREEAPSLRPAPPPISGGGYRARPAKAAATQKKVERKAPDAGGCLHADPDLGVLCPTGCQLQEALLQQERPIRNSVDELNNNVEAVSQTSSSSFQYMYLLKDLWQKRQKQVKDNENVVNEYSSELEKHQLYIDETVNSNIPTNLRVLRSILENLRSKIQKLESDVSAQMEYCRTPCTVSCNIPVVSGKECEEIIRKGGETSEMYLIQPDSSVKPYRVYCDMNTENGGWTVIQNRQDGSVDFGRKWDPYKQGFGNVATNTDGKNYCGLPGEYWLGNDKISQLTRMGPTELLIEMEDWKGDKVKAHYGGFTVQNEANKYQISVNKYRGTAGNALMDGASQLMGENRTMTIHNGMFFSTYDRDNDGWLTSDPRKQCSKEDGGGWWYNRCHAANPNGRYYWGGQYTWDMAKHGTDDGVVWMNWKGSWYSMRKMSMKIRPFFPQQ
# DDE Tn7 FP inh: inhibitors of Tn7 peptide binding to fibrin DD(E), primary screen, biochemical, fluorescence polarization, human fibrin, Tn7 probe | Fibrinogen beta chain (Homo sapiens), P02675 | FP displacement of FITC-Tn7 peptide from fibrin DD(E); 0% = median of compound wells per plate | inhibition, % at 8.3 µM | actives 0.13% (n = 370,000) | AID 720508, 2013;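 active = inhibition above the mean of compounds falling within the control limits plus 3 SD of them, cut at about 14% in these data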
#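 system = human fibrin DD(E) protein | quantity = DD(E) 2 µM final | medium = Tris/NaCl/CaCl2 buffer, pH 7.8 | also added = labelled Tn7 tracer, 0.1 µM | compound dosing = single point at 8.3 µM | timing = compound with protein 10 min, then 3 h after probe, room temperature | signal = FP measurement | benchmarks = Aha-Tn7 high control | repeats = one replicate per compound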
# SIAE inh: human SIAE inhibitors, primary screen, biochemical, fluorescence polarization, FP-Rh probe, 1536-well HTS; Sialate O-acetylesterase (Homo sapiens), Q9HAT2; SIAE FP-Rh probe binding; inhibition, % at 9.66 µM; actives 0.69% (n = 370,000); AID 1053197, 2014;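 active = inhibition above a cutoff: mean of compounds within the control limits plus 3 SD of those, cut at about 17% in these data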
# HTRA1 inh: HTRA1 serine protease inhibitors, primary screen, biochemical, fluorescence polarization, HTS; Q92743; recombinant HTRA1, FP-rhodamine activity-based probe; inhibition, % at 5.96 µM; actives 0.5% (n = 340,000); in the data active = inhibition above about 36%
# ABHD4 confirm: ABHD4 inhibitors, retest, confirmation, biochemical, fluorescence polarization, mouse | shares compounds with ABHD4 inh | purified mABHD4, FP-Rh probe fluorescence polarization | inhibition, % at 8.92 µM | actives 55% (n = 1,800);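 active = mean inhibition across replicates above the hit cutoff set in the primary screen, cut at about 30% in these data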
# Numbers stand for hits; i = inactive; nt = no result given; ! = repeats disagree.
SMILES,TCR CD3 inh,ABHD4 inh,DDE Tn6 FP inh,DDE Tn7 FP inh,SIAE inh,HTRA1 inh,ABHD4 confirm
COc1cc(-c2nc3ccccn3c2/N=C/c2cccc(OC)c2O)ccc1O,i,i,i,i,i,i,nt
COc1ccc(CCC(=O)O)c(C(CC(=O)O)C(=O)O)c1OS(=O)(=O)c1ccc(C)cc1 (stereo not drawn),i,i,i,i,i,i,nt
CCNC(=O)N(C)[C@H]1C[C@H]2c3[nH]c4ccccc4c3CCN2C[C@H]1[C@H](C)O,i,i,i,i,i,nt,nt
CCN(CC)c1ccc(/C=N/NC(=O)c2cc3ccccc3[nH]2)cc1,i,i,i,i,i,i,nt
COc1cc(/C=N/NC(=S)NC2CC3C=CC2C3)cc(OC)c1OC (stereo not drawn),i,30,i,i,i,nt,38
Cc1nnc(NS(=O)(=O)c2ccc(N=Nc3ccc(N)nc3N)cc2)s1,i,58,i,i,i,i,34
Cc1cc(/C=C2/C(=O)NN(c3ccccc3)C2=O)c(C)n1-c1ccc(O)cc1,i,34,i,i,i,i,i
COc1cc(CNc2ccc3[nH]c(=O)[nH]c3c2)ccc1OCc1ccccc1,i,30,i,i,i,i,i
COc1ccc(N2COC3c4cccc5cccc(c45)C32)cc1 (stereo not drawn),i,43,i,i,i,i,i
O=[N+]([O-])c1c(Nc2ccccc2O)cc(Cl)c2nonc12,i,33,i,i,i,i,49
CC1(C(=O)Nc2ccc(F)cc2F)CCN1C(=O)Cc1ccccc1 (stereo not drawn),i,i,i,i,i,nt,nt
Cc1cc(C(c2ccc(C)o2)c2ccc(C)o2)c(O)c([N+](=O)[O-])c1,i,44,i,i,i,i,i
COc1ccc(-c2csc(Nc3ccc(S(=O)(=O)Nc4cc(OC)nc(OC)n4)cc3)n2)cc1,i,i,i,i,i,i,nt
CCN(CC)c1ccc(/C=N/N2CCN(Cc3ccc(C)cc3)CC2)c(O)c1,nt,nt,nt,nt,nt,i,nt
CCCCCCSc1ccc(-c2nc3ccc(C)cn3c2NCCCC)cc1OC,i,i,i,i,i,nt,nt
Nc1ccc(C(=O)N/N=C/c2cn(Cc3ccc(F)cc3)c3ccccc23)cc1,i,i,i,i,i,i,nt
Cn1cc(S(=O)(=O)NC[C@H]2O[C@@H](n3ccc(=O)[nH]c3=O)[C@H](O)[C@@H]2O)cn1,i,i,i,i,i,i,nt
Cc1cccc2c1c1ccc3c(c1n2C)C(=O)C=CC3=O,i,48,i,i,i,i,71
Nc1c(C(=O)Nc2ccccc2)sc2nc(N3CCOCC3)c3c(c12)CCCC3,i,i,i,i,i,i,nt
O=C(NCC1CCCO1)c1cccc(NC(=O)c2ccccc2)c1 (stereo not drawn),i,i,i,i,i,i,nt
O=C(CSc1nnc(-c2ccco2)c(-c2ccco2)n1)Nc1ccccc1,i,51,i,i,i,i,39
CC(=NNc1nc2ccccc2o1)c1ncccn1,i,31,i,i,i,i,i
CCCN=C1N(CC)C[C@@H]2[C@@H]3C(=O)N(C)C(=O)[C@@H]3[C@](C)(C(=O)OC)N12,i,i,i,i,i,i,nt
CN(C)Cc1cn(-c2cccc(-c3noc4c3C(=O)N(CC(=O)N3CCOCC3)CC4)c2)nn1,nt,i,i,i,i,nt,nt
S=C(Nc1ccccc1Cl)Nc1ccc(Cl)cc1Cl,i,i,i,i,i,i,nt
SMILES,TCR CD3 inh,ABHD4 inh,DDE Tn6 FP inh,DDE Tn7 FP inh,SIAE inh,HTRA1 inh,ABHD4 confirm
COc1cccc(Nc2ccc(C(=O)O)cc2[N+](=O)[O-])c1,i,36,i,i,i,i,47
O=C(NCc1cccc(Cl)c1)C1Cc2c(-c3ccccc3Oc3ccccc3)ccnc2O1 (stereo not drawn),i,i,i,i,i,nt,nt
CC(=NNc1nc2ccccc2s1)c1ncccn1,i,35,i,i,i,i,i
COc1ccc(N(CC(=O)NCCSCc2c(F)cccc2Cl)S(C)(=O)=O)cc1OC,nt,nt,nt,nt,nt,i,nt
CC(C)(C)OC(=O)N1c2ccccc2[C@]2(N3CCCC3)C[C@H](C(=O)O)N(C(=O)OC(C)(C)C)[C@H]12,nt,i,i,i,i,nt,nt
Cc1nc2nc(C)n(CCN3CCOCC3)c(=O)c2c(-c2cccc([N+](=O)[O-])c2)c1C(=O)CCCCCCCCCCN1CCC(c2ccccc2)(c2ccccc2)CC1,i,30,i,i,i,i,39
Cc1ccc(S(=O)(=O)N/N=C/c2ccc(O)c(O)c2)cc1[N+](=O)[O-],i,40,i,i,i,i,i
CCC(C)Sc1cccc(-c2nc3ccc(C)cn3c2NCc2ccccc2)c1 (stereo not drawn),i,36!,i,i,i,i,32
Cc1cc(/C=C2\SC(=S)NC2=O)c(C)n1-c1ccc(O)cc1,i,35,i,i,i,i,44
O=C(c1[nH]c(C(F)(F)F)nc1-c1ccccc1)N1CCC2(CC1)C(=O)NCN2c1ccccc1,i,i,i,i,i,nt,nt
C=Cc1ccc(C(=O)N(Cc2ccc(F)cc2)C(C(=O)N(C)C2CCCC2)c2ccc(OC)c(OC)c2)cc1 (stereo not drawn),nt,i,i,i,i,nt,nt
Cc1cccc(C(=O)Nc2sc(-c3ccccc3)cc2C(=O)O)c1,i,51,i,i,i,i,53
Cc1c(NC(=O)CSc2nc3ccccc3c(=O)n2C(C)C)c(=O)n(-c2ccccc2)n1C,i,i,i,i,i,i,nt
Cc1ccc(NC(=O)CSc2nnc(Cc3ccccc3)c(=O)[nH]2)c(C)c1,i,i,i,i,i,i,nt
CC(=O)NCCC(=O)Nc1cc(S(=O)(=O)N2CCCCC2)ccc1N1CCCCC1,i,i,i,i,i,i,nt
Nc1c(C(=O)Nc2ccc(Br)cc2)sc2nc(-c3ccco3)ccc12,i,i,i,i,i,i,nt
CC(C)(C)OC(=O)C(Cc1ccc(OC(C)(C)C)cc1)NC(=O)CNC(=O)OCc1ccccc1 (stereo not drawn),i,i,i,i,i,i,nt
CC(Sc1ccc(Cl)cc1)C(=O)NNC(=O)c1csc(N2CCOCC2)n1 (stereo not drawn),i,i,i,i,i,i,nt
COC(=O)C1=CN(Cc2ccccc2)C=C(C(=O)OC)C1c1ccc(OC)c(OC)c1,i,i,i,i,i,i,nt
CCCCCn1c(CN2CCN(C)CC2)nc2c1c(=O)n(C)c(=O)n2C,i,30,i,i,i,i,i
